# Square brackets hold non-standard residues; d marks the D form. Ends that are not written are not given here. * marks the point of attachment. Nle = CCCC[C@H](N)C(=O)O; For = O=C*
# T1: FPR R190/N192 (Homo sapiens, UniProt P21462)
# T1 sequence (P21462 1-350): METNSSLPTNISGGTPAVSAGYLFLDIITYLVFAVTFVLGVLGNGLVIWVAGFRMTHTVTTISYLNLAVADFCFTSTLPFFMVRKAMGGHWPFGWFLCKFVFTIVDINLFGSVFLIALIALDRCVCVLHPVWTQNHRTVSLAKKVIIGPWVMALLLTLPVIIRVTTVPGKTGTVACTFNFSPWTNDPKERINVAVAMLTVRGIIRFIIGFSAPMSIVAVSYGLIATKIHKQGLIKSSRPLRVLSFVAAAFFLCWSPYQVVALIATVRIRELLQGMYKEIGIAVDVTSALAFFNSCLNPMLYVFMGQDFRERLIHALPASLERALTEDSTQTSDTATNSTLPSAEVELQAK
# T2: FPR W190/N192 (Homo sapiens, UniProt P21462, R190W)
# T2 sequence (P21462 1-350 R190W): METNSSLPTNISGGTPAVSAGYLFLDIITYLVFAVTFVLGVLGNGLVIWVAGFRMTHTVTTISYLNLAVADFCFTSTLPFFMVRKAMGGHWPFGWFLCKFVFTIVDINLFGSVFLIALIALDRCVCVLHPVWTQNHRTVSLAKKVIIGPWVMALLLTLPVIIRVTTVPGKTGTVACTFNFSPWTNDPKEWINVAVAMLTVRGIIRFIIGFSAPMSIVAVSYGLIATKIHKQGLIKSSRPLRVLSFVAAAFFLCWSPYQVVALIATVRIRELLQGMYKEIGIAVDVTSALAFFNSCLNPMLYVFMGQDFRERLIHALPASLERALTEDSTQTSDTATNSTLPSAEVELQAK
# T3: FPR R190/K192 (Homo sapiens, UniProt P21462, N192K)
# T3 sequence (P21462 1-350 N192K): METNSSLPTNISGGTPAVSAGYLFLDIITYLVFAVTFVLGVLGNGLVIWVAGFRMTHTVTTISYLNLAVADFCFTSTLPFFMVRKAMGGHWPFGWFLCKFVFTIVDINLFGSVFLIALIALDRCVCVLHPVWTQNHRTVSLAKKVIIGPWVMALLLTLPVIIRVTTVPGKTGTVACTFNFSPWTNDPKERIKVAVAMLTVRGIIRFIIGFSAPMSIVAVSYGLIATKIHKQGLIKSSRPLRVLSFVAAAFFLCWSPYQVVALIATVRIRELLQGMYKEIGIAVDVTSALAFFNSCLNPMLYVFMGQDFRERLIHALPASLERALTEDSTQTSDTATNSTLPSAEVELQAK
# T4: FPR W190/N192 (Homo sapiens, UniProt P21462)
# T4 chain: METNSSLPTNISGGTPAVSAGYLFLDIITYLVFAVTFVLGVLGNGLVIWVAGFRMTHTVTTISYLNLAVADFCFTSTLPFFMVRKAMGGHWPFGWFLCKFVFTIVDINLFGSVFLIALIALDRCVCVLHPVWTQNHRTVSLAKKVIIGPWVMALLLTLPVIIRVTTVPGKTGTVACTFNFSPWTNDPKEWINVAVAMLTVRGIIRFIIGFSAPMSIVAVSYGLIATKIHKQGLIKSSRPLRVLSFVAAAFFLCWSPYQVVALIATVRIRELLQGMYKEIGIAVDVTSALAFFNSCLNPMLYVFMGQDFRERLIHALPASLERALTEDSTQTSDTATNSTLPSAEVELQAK
# T5: FPR R190/N192 (Homo sapiens, UniProt P21462)
# T5 chain: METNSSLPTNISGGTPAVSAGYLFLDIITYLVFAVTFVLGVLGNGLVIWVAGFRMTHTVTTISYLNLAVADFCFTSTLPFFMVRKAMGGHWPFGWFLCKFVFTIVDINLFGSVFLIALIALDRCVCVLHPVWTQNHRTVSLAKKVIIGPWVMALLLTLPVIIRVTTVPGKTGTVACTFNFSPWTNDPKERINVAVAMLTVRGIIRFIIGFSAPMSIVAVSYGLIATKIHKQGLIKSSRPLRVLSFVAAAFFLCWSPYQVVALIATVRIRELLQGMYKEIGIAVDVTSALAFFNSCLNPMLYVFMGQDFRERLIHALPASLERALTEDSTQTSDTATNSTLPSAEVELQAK
# Assays:
# FPR R190/N192 [1] = molecular target: T1, FPR R190/N192; test: FACScan analysis of ligand binding
# FPR W190/N192 [2] = molecular target: T2, FPR W190/N192; test: FACScan analysis of ligand binding
# FPR R190/K192 [3] = molecular target: T3, FPR R190/K192; test: FACScan analysis of ligand binding
# FPR R190/K192 [4] = molecular target: T3, FPR R190/K192; test: Downregulation of surface FPR in CHO S cells; format: cell-based
# Outline: (§1)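 CHO S cells expressing the FPR variant were exposed to test compound (0.4% DMSO) in CHO-S-SFMII for 1 h at 37 °C. They were washed twice with cold phosphate buffer, then labeled 1 h at 4 °C with 50 nM formyl-Nle-Leu-Phe-Nle-Tyr-Lys-FITC in pH 7.4 buffer with Mg++, Ca++ and 5% FBS. Mean fluorescence was measured by FACScan, minus non-expressing cells.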
# FPR R190/N192 [5] = molecular target: T1, FPR R190/N192; test: Downregulation of surface FPR in CHO S cells; format: cell-based
# Outline: as §1
# FPR W190/N192 [6] = molecular target: T2, FPR W190/N192; test: Downregulation of surface FPR in CHO S cells; format: cell-based
# Outline: as §1
# FPR W190/N192 [7] = molecular target: T4, FPR W190/N192; test: FACS competition with formyl-Nle-Leu-Phe-Nle-Tyr-Lys-FITC
# FPR R190/N192 [8] = molecular target: T5, FPR R190/N192; test: as above
molecule,measurement,setting,value
Ac-WEDAVGWI-NH2,"Binding relative to WEDWVGWI, R190/N192",FPR R190/N192 [1]; fold weaker,more than 10 fold
same,"Binding relative to WEDWVGWI, W190/N192",FPR W190/N192 [2]; fold weaker,more than 10 fold
same,"Binding relative to WEDWVGWI, R190/K192",FPR R190/K192 [3]; fold weaker,more than 10 fold
Ac-WEDWVGWI-NH2,"Inhibition of the downregulation with 300 nM formyl-Nle-Leu-Phe, R190/K192","FPR R190/K192 [4]; 25 μM peptide, data not shown",~50%
same,Ki,"FPR R190/N192 [1]; Ki for binding of peptides to R190/N192 FPR, ± SEM, vs 0.38 nM formyl-Nle-Leu-Phe-Nle-Tyr-Lys-FITC, 4 °C, 60 min",1300 ± 200 nM
same,"Inhibition of the downregulation with 300 nM formyl-Nle-Leu-Phe, R190/N192","FPR R190/N192 [5]; 25 μM peptide, data not shown",~50%
same,"Inhibition of the downregulation with 300 nM formyl-Nle-Leu-Phe, W190/N192","FPR W190/N192 [6]; 25 μM peptide, data not shown",~50%
same,Ki,FPR W190/N192 [2],2600 ± 400 nM
same,Ki,"FPR R190/K192 [3]; Ki for binding of peptides to R190/K192 FPR, ± SEM, vs 0.38 nM formyl-Nle-Leu-Phe-Nle-Tyr-Lys-FITC, 4 °C, 60 min",1300 ± 300 nM
formyl-NleNleWED,"Downregulation of surface receptor, R190/K192",FPR R190/K192 [4]; concentrations up to 50 μM,very little downregulation
same,"Downregulation of surface receptor, R190/N192",FPR R190/N192 [5]; concentrations up to 50 μM,very little downregulation
same,"Downregulation of surface receptor, W190/N192",FPR W190/N192 [6]; concentrations up to 50 μM,very little downregulation
"For-[Nle][Nle]WEDWVGWI [formyl-NleNleWEDWVGWI, listing 1 of 2 here]",Ki,FPR W190/N192 [7],1000 nM
Ac-WEDWVGWI-NH2 [WEDWVGWI (FIV GP-36 peptide)],Ki,FPR R190/N192 [8],1300 nM
"For-[Nle][Nle]WEDWVGWI [formyl-NleNleWEDWVGWI, listing 2 of 2 here]",Ki,FPR R190/N192 [8],480 nM

# — paper PMC2094211 (Biochimica et Biophysica Acta. Molecular Basis of Disease, 2007)
